Experimental findings from ChEMBL document CHEMBL3872205, “Design, synthesis and evaluation of novel potent angiotensin II receptor 1 antagonists” (Eur J Med Chem, 2016) are described below.

SMILES strings stand for the structures.

One series relates to Rattus norvegicus. As to the kind of experiment: Toxicity in rat model assessed as effect on heart rate at 10 to 15 mg/kg, po up to 24 hrs. To be noted: in vivo. In kind it is organism-based.
The nature of series [1]: Displacement of 125I-Ang2 from AT1 receptor in SPF Sprague-Dawley rat vascular smooth muscle cell membranes after 150 mins by gamma counting method. The method in brief: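 Primary aortic VSMCs from SPF Sprague-Dawley rats, obtained by explant culture in DMEM/10% FBS and identified by SM α-actin staining; passages 3–6. Whole cells (10^6/well) incubated with 125I-Ang II (diluted to 0.2 nM) and compound at final 10^-12–10^-6 M, 4 °C for 150 min. Washed, lysed in 0.1 M NaOH, γ-counted. IC50 from nonlinear fit of competition curves.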
(In general: Loss of bound radioactivity is the signal in a displacement assay; it reports binding, not function.)

Series [2] in a line: AUC (0 to 72 hrs) in Wistar rat plasma at 15 mg/kg, po by HPLC analysis. In kind it is ADME, organism-based. More on the design: dose 15 mg/kg, time < 72 hr, route oral. The gist of the method:
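Male Wistar rats (180 ± 20 g, n = 6 per group) got one oral dose. Heparinized blood was taken by retro-orbital puncture before dosing and at 0.5–72 h. Plasma was spun at 4000 × g, 4 °C, 10 min, spiked with internal standard and protein-precipitated with acetonitrile. Analysis was reverse-phase C18 HPLC (0.02 mol/L KH2PO4 55%/acetonitrile 45%, 1.0 mL/min). Calibration used 0.1–10 µg/mL, peak-height ratio, weighting concentration^-2.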

The nature of series [3]: MRT (0 to 72 hrs) in Wistar rat plasma at 10 mg/kg, po by HPLC analysis. In kind it is ADME, organism-based. The method in brief: (§1)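 Male Wistar rats (180 ± 20 g), 6 per dose group, each given a single oral dose. Blood was drawn by retro-orbital puncture into heparin at predose and at 0.5, 1, 2, 4, 6, 8, 12, 24, 48 and 72 h, then spun at 4000 × g and 4 °C. Plasma with internal standard was acetonitrile-precipitated, filtered and run on reverse-phase C18 HPLC (0.02 mol/L KH2PO4 55% / acetonitrile 45%, 1.0 mL/min). Calibration standards were 0.1–10 µg/mL, fitted by peak-height ratio with 1/conc² weighting.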

Series [4] can be described thus: MRT (0 to infinity) in Wistar rat plasma at 10 mg/kg, po by HPLC analysis. Type of series: ADME, organism-based. The method in brief: as §1
The nature of series [5]: Cmax in Wistar rat heart at 15 mg/kg, po by HPLC analysis. More on the design: dose 15 mg/kg, route oral. In kind it is ADME, organism-based. The gist of the method: (§2)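 Tissue distribution in male Wistar rats given oral 10, 15 or 30 mg/kg; heart, liver, spleen, lung, kidney and brain collected predose and 0.5–72 h post-dose (n = 6 per time). Tissue rinsed in saline, homogenised 0.25 g/1 mL saline, methanol extraction, dried under nitrogen, reconstituted in methanol. Analysis by reverse-phase C18 HPLC, acetonitrile/water 60:40, 1.0 mL/min, ambient temperature.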

Series [6] in a line: MRT (0 to 72 hrs) in Wistar rat liver at 15 mg/kg, po by HPLC analysis. Type of series: ADME, organism-based. The gist of the method: (§3)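 Male Wistar rats (180 ± 20 g) received a single oral dose of 10, 15 or 30 mg/kg. Tissues were collected at 0, 0.5, 1, 2, 4, 6, 8, 12, 24, 48 and 72 h (n = 6 per point). Samples of 0.25 g were rinsed, then homogenized in saline (0.25 g/1 mL) and centrifuged at 10,000 × g. Supernatant was methanol-extracted, dried under nitrogen at 50 °C and reconstituted in methanol. Analysis was by C18 HPLC (acetonitrile 60% / water 40%, 1.0 mL/min).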

Series [7] can be described thus: MRT (0 to infinity) in Wistar rat liver at 30 mg/kg, po by HPLC analysis. Type of series: ADME, organism-based. The method in brief:
as §3

Series [8] can be described thus: Cmax in Wistar rat liver at 15 mg/kg, po by HPLC analysis. In kind it is ADME, organism-based. More on the design: dose 15 mg/kg, route oral. The method in brief: as §2
Series [9] is described as follows: AUC (0 to infinity) in Wistar rat spleen at 10 mg/kg, po by HPLC analysis. Type of series: ADME, organism-based. More on the design: dose 10 mg/kg, time infinity, route oral. The gist of the method:
(§4)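 Wistar rats (180 ± 20 g) were dosed orally at 10, 15 or 30 mg/kg. Heart, liver, spleen, lung, kidney and brain were collected at 0–72 h (n = 6 per point). Tissue was rinsed, blotted and homogenized in saline (0.25 g/1 mL), then spun at 10,000 × g. Supernatant was methanol-extracted, dried under nitrogen at 50 °C, reconstituted in methanol and run on C18 HPLC (acetonitrile 60%/water 40%, 1.0 mL/min).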

The nature of series [10]: MRT (0 to 72 hrs) in Wistar rat lung at 15 mg/kg, po by HPLC analysis. Type of series: ADME, organism-based. The method in brief: as §3
Series [11] in a line: AUC (0 to infinity) in Wistar rat kidney at 30 mg/kg, po by HPLC analysis. Type of series: ADME, organism-based. More on the design: dose 30 mg/kg, route oral, time infinity. The gist of the method:
as §4

Series [12] in a line: MRT (0 to infinity) in Wistar rat kidney at 10 mg/kg, po by HPLC analysis. Type of series: ADME, organism-based. The gist of the method: as §3
Series [13] is described as follows: Tmax in Wistar rat brain at 15 mg/kg, po by HPLC analysis. Type of series: ADME, organism-based. The method in brief:
as §3

The nature of series [14]: Toxicity in ICR mouse assessed as mortality at 1500 mg/kg, ig after 2 weeks. In kind it is organism-based. To be noted: in vivo, po.

What is called IC50 is the concentration that gives 50% inhibition. A high value points to weaker potency in that assay. By Ki is commonly meant the equilibrium dissociation constant of an inhibitor or competing ligand from its target. For orientation: AUC(0-t) means exposure summed from dosing to a finite time, without extrapolation to infinity. High values mean more exposure, low ones less exposure. The term MRT last denotes the average time that molecules of a dose stay in the body. One may read the MRT inf as a mean duration of stay, worked out from the concentration-time curve. For orientation: Cmax means the highest concentration seen after dosing. As a reminder, the AUC(0-inf) is total exposure, with the tail of the curve extrapolated. A lower AUC(0-inf) goes with less exposure. The Tmax is the time from dosing to the highest level. By mortality is commonly meant the percentage killed. Regarding `CCCCC1=NC2(CCCC2)C(=O)N1Cc1ccc2c(ccn2-c2ccccc2-c2nnn[nH]2)c1`, the Activity result in the series on Rattus norvegicus was “Non-Toxic”. The same compound gave an IC50 in series [1] of 1.26 nM. In [1], this compound came in with a Ki of 0.91 nM. Further, the AUC(0-t) at 72 h in [2] came out at 26500 ng·h/mL. For the same compound, the results for the MRT last in [3], in [6] and in series [10] were 7.87 h, 4.77 h and 6.64 h, respectively. For the same compound, the results for the MRT inf in [4], in [7] and in [12] were 6.61 h, 5.49 h and 25.3 h, respectively. Besides, the Cmax in series [5] amounted to 283 ng/mL; in [8], 1230 ng/mL. In addition, the figures for the total exposure AUC(0-inf) in series [9] and in series [11] were 11700 ng·h/mL and 29400 ng·h/mL, respectively. Further, the Tmax in [13] was 4.83 h. In addition, the mortality at 336 h in [14] came to 50%.
